AP ELISA ortho: orthogonal test for alternative complement pathway inhibitors | Human serum alternative complement pathway, LPS-coated ELISA, C3 deposition; tested in compound mixtures | inhibition, % at 5 µM | hit rate 0.08% among 62,000;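 active = inhibition above 30% in each of the two pooled mixtures holding the compound, so the lower value exceeds 30%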;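 note: 0% = serum in Mg-EGTA without compound and 100% = EDTA serum blank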
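Test system – human serum alternative complement pathway, C3 deposition on LPS-coated wells · Buffer or medium – diluted human serum in Mg2+-EGTA GVB++ · Compound dosing – 5 µM each compound, pools of ten, 50 µM per pool · Schedule – 1 h serum-compound exposure at 37 °C · Measured by – Anti-C3 ELISA, OD 450 nm · Read-out basis – percent inhibition of C3 deposition onto LPS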
E coli RNAP: blocks E. coli RNA polymerase transcription; P0A8V2; fluorescence transcription assay; inhibition, %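 (tested at 10 µM)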; hit rate 0.2% among 62,000; AID 559; in the data active = inhibition above about 20%;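 note: 0% = enzyme without compound and 100% = no enzyme blank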
MMP-13 inhibitor: inhibitors of human MMP13; MMP-13 fTHP FRET cleavage, Mca fluorescence; inhibition, % at 4 µM; hit rate 0.07% among 65,000; AID 570;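 active = inhibition above the mean of compound-free control plate wells plus 3 SD, cut at about 14% in these data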;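 note: 0% = DMSO wells and 100% = wells with reference MMP-13 inhibitor after basal subtraction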
Ecoli tolC: growth inhibitors of E. coli BW25113 tolC mutant. OD615. growth inhibition, % at 10 µM (by protocol). hit rate 2.2% among 65,000. AID 573;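 active = growth inhibition at or above a cutoff equal to the mean over every tested compound plus 3 SD, cut at about 60% in these data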;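 note: growth measured after 20 h incubation at 37 °C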
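Test system: E. coli BW25113 ΔtolC::kan bacteria | Medium: Kanamycin-containing LB broth (50 µg/mL) | Dosing: One dose of 10 µM final | Times: 20 h incubation with compound, 37 °C | Detection: Optical density read at 615 nm | Read-out basis: Percent growth inhibition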
E coli WT exp: E. coli BW25113 growth inhibition, expanded screen; OD600 absorbance; growth inhibition, % at 100 µM; AID 710; hit rate 0.15% among 98,000;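 active = growth inhibition above about 50% at one test dose, limit read from the data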;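 note: growth measured after 20 h incubation at 37 °C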
HePTP inhibitor: blocks human HePTP tyrosine phosphatase | recombinant HePTP phosphatase activity, OD absorbance | inhibition, % at 20 µM | hit rate 0.64% among 110,000; in the data active = inhibition above about 50%;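 note: plate controls were vehicle for no effect and reference inhibitor for full effect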
Starred values were filed as active, the others as inactive. This excerpt belongs to a sample that is enriched for hits.

For CC(C)=NNc1nnc2c(n1)[nH]c1ccccc12 the results were HePTP inhibitor -8.
Screening CC(C1CC1)N(Cc1ccccc1)C(=O)c1ccc(F)cc1 (stereo unspecified) returned HePTP inhibitor -12.
CCOC(=O)CC(=O)Nc1nc2ccc(Br)cc2s1 was read as HePTP inhibitor 6.
`C/C(CC(=O)NCc1ccco1)=N\NC(=O)Cc1cccs1` gave HePTP inhibitor -8.
`CCn1cc(C(=O)O)c(=O)c2cc([N+](=O)[O-])ccc21` gave HePTP inhibitor -12.
For Cc1ccccc1Cn1c(C(=O)OC(C)C)cc2c1ccn2C the results were E coli WT exp 6.
`CCCn1c(SCC(=O)Nc2ccccc2N2CCCCC2)nc2c1c(=O)n(C)c(=O)n2C` gave AP ELISA ortho -1, E coli RNAP 9, MMP-13 inhibitor -11, Ecoli tolC 65*, E coli WT exp -12 and HePTP inhibitor -8.
Screening COc1cc(NC(=O)C2CCCCC2)c(OC)cc1Cl returned HePTP inhibitor -9.
Screening O=S(=O)(Nc1cccc2cccnc12)c1ccc(S(=O)(=O)N2CCCC2)cc1 returned AP ELISA ortho 2, E coli RNAP 4, MMP-13 inhibitor -2, Ecoli tolC 81*, E coli WT exp -4 and HePTP inhibitor 8.
Cn1cccc1C(=O)Nc1nc(-c2ccccn2)cs1 was read as AP ELISA ortho 10, E coli RNAP 2, MMP-13 inhibitor 4, Ecoli tolC 90* and E coli WT exp 19.
`O=Nc1c2nc3ccccc3n(O)c-2c2ccccc12` gave AP ELISA ortho 13, E coli RNAP -2, MMP-13 inhibitor -1, Ecoli tolC 87*, E coli WT exp 2 and HePTP inhibitor -1.
Screening O=c1c2c(nc3c(-c4ccc(Cl)cc4)c[nH]n13)CCCC2 returned AP ELISA ortho -9, E coli RNAP 0, MMP-13 inhibitor -15, Ecoli tolC 100*, E coli WT exp -2 and HePTP inhibitor -3.
For CSc1nc2ccc(NS(=O)(=O)c3ccc(Cl)s3)cc2s1 the results were AP ELISA ortho 6, E coli RNAP 9, MMP-13 inhibitor 10, Ecoli tolC 99*, E coli WT exp 27 and HePTP inhibitor -4.
`Cc1ccc(Nc2cc(N3CCCCC3)c(N)c3c2C(=O)c2ccccc2C3=O)cc1` gave HePTP inhibitor 6.
Screening CN(C)S(=O)(=O)N(CC(=O)N(Cc1ccccc1)Cc1ccccc1)c1ccccc1 returned E coli WT exp -4.
`CC(C)C[C@H](NC(=O)OC(C)(C)C)c1nnc(SCc2cccc(F)c2)o1` gave AP ELISA ortho -11, E coli RNAP -2, MMP-13 inhibitor 6, Ecoli tolC 73*, E coli WT exp -4 and HePTP inhibitor -7.
CCOC(=O)C1=C(C)NC(SCC(N)=O)=C(C#N)C1c1cccs1 (stereo unspecified) was read as E coli WT exp 22.
`Cc1ccc(C2=C/C(=C\c3ccc(-c4ccccc4C(=O)O)o3)C(=O)O2)cc1` gave HePTP inhibitor 10.
`O=C(Nc1cccc([N+](=O)[O-])c1)c1cc(-c2ccco2)nc2ccccc12` gave HePTP inhibitor 103*.
For CCN(CC)S(=O)(=O)c1ccc(NC(=O)c2ccccc2)cc1 the results were HePTP inhibitor -8.
Screening O=C1/C(=C/c2ccc(Br)o2)SC(=S)N1Cc1ccccc1 returned HePTP inhibitor 56*.
`COc1ccc(NC(=O)CN(c2cc(OC)ccc2OC)S(C)(=O)=O)cc1` gave HePTP inhibitor 3.
`COc1ccccc1OCCCN1CCCCC1` gave HePTP inhibitor 1.
COCC(=O)Nc1sc2c(c1C(=O)OC)CCCC2 was read as AP ELISA ortho -1, E coli RNAP 9, MMP-13 inhibitor -1, Ecoli tolC 24, E coli WT exp -13 and HePTP inhibitor 2.
For COc1cccc2c1NC(C(=O)O)C1CC=CC21 (stereo unspecified) the results were AP ELISA ortho 17, E coli RNAP 5, MMP-13 inhibitor -3 and Ecoli tolC -5.
CC1=C(C(=O)OC2CCCCCC2)C(c2ccc(C)o2)C2=C(CCCC2=O)N1 (stereo unspecified) was read as AP ELISA ortho 2, E coli RNAP 6, MMP-13 inhibitor -12, Ecoli tolC 100*, E coli WT exp -7 and HePTP inhibitor 2.
N#Cc1c(SCC(=O)O)nc(N2CCCCC2)c2c1CCCC2 was read as E coli RNAP -1, MMP-13 inhibitor -4, Ecoli tolC 1, E coli WT exp -6 and HePTP inhibitor 9.
Screening COc1ccc(-n2c(COc3cccc(C)c3)nnc2SCC(=O)NCc2ccco2)cc1 returned AP ELISA ortho 1, E coli RNAP 22*, MMP-13 inhibitor 2, Ecoli tolC 20, E coli WT exp -19 and HePTP inhibitor 6.
For CC1=C(C(=O)OC2CCCCC2)C(c2ccc(C)o2)C2=C(CC(C)(C)CC2=O)N1 (stereo unspecified) the results were AP ELISA ortho 5, E coli RNAP 6, MMP-13 inhibitor 0, Ecoli tolC 8, E coli WT exp -3 and HePTP inhibitor 11.
For CC(C)n1c(Nc2ccccc2)nc2ccccc21 the results were AP ELISA ortho -14, E coli RNAP 4, MMP-13 inhibitor 2, Ecoli tolC -3, E coli WT exp 6 and HePTP inhibitor 0.
`CCCOC(=O)c1ccc(Oc2c(-c3ccc(O)cc3O)n[nH]c2C)cc1` gave AP ELISA ortho 18, E coli RNAP 2, MMP-13 inhibitor 2, Ecoli tolC 100*, E coli WT exp 15 and HePTP inhibitor -3.
Screening c1ccc(Nc2nc(-c3cccs3)cs2)nc1 returned AP ELISA ortho 10, E coli RNAP 6, MMP-13 inhibitor 3, Ecoli tolC 100*, E coli WT exp 4 and HePTP inhibitor -1.
`CN1C(=O)c2ccc(C(=O)NC3CCCCC3)cc2C1=O` gave AP ELISA ortho 41*, E coli RNAP 6, MMP-13 inhibitor 5, Ecoli tolC -27, E coli WT exp 0 and HePTP inhibitor 4.
For Cc1ccc(C)c2[nH]c(=O)c(CN(CC3CCCO3)S(=O)(=O)c3ccc4c(c3)OCCO4)cc12 (stereo unspecified) the results were AP ELISA ortho 14, E coli RNAP -2, MMP-13 inhibitor -3, Ecoli tolC 60*, E coli WT exp -1 and HePTP inhibitor 13.
`c1cnc(Nc2nc(-c3cccnc3)cs2)nc1` gave HePTP inhibitor 2.

Screening results as filed in PubChem BioAssay.
